From ChEMBL document CHEMBL1153853, “Colon-specific mutual amide prodrugs of 4-aminosalicylic acid for their mitigating effect on experimental colitis in rats” (Eur J Med Chem, 2009) come the findings set out here.

Activity calls are given as the source filed them.

Series [1] is filed under the species Rattus norvegicus. Put plainly: Antiinflammatory activity against TNBS-induced Wistar rat colitis model assessed as decrease in ratio of colon to body weight treated rectally 3 days after TNBS induction for 8 days measured after 24 hrs of last treatment. In kind it is functional, organism-based. The conditions noted are these: in the assay text read “treated orally” for “treated rectally”. In outline:
(§1)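 Wistar rats (200–250 g, 12–15 weeks, n = 6/group), fasted 48 h, given TNBS 100 mg/kg in 50% ethanol (500 µl) intrarectally 8 cm via catheter under light ether; untreated 3 days, then dosed (controls got 1% carboxymethylcellulose); 11-day study. Sacrificed 24 h after last dose under isoflurane; 8 cm colon excised, colon/body weight ratio taken; mean of six.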

The test system of series [2] is Rattus norvegicus. Put plainly: Antiinflammatory activity against TNBS-induced Wistar rat colitis model assessed as decrease in severity of inflammation treated po 3 days after TNBS induction measured on day 7. In kind it is functional, organism-based. In outline:
(§2)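 TNBS colitis in Wistar rats (100 mg/kg in 50% ethanol, intrarectal, 48 h fast), left untreated 3 days before dosing, vehicle 1% carboxymethylcellulose. Weight loss, stool consistency and rectal bleeding scored daily over 11 days; the daily clinical activity score is the average of the three, 0 (healthy) to 4 (maximal colitis); mean of six rats.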

The species named for series [3] is Rattus norvegicus. The series can be described thus: Antiinflammatory activity against TNBS-induced Wistar rat colitis model assessed as decrease in severity of inflammation treated rectally 3 days after TNBS induction measured on day 7. Type of series: functional, organism-based. The conditions noted are these: in the assay text read “treated orally” for “treated rectally”. In outline:
as §2

The species entered for series [4] is Rattus norvegicus. The series can be described thus: Antiinflammatory activity against TNBS-induced Wistar rat colitis model assessed as decrease in severity of inflammation treated rectally 3 days after TNBS induction for 8 days measured after 24 hrs of last treatment. In kind it is functional, organism-based. In outline: as §2
Series [5] deals with Rattus norvegicus. Put plainly: Antiinflammatory activity against TNBS-induced po dosed Wistar rat colitis model assessed as inhibition of MPO activity in neutrophils per 100 mg of tissue. In kind it is functional. In outline: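 Colonic tissue from TNBS-colitis rats given oral treatment; MPO measured by the Krawisz method, one unit degrading […] hydrogen peroxide at 25 °C; reported as mU per 100 mg wet tissue.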

Series [6] concerns Rattus norvegicus. Put plainly: Inhibition of TNBS-induced morphological change in rectaly administered Wistar rat colon. Type of series: functional, organism-based.
Series [7] deals with Rattus norvegicus. Put plainly: Half life in TNBS-induced po dosed Wistar rat colitis model assessed as assessed as release of 5-aminosalicylic acid. Type of series: ADME, organism-based. The conditions noted are these: in vivo.
Series [8] deals with Rattus norvegicus. The series can be described thus: Antiinflammatory activity against TNBS-induced Wistar rat colitis model assessed as decrease in ratio of colon to body weight treated po 3 days after TNBS induction for 8 days measured after 24 hrs of last treatment. Type of series: functional. In outline: as §1
In series [9] the test system is Pancreas. The series can be described thus: Toxicity in rat pancreas. In kind it is tissue-based. The conditions noted are these: in vivo.
In series [10] the test system is Liver. Put plainly: Toxicity in rat liver. In kind it is tissue-based. The conditions noted are these: in vivo.
The test system of series [11] is Rattus norvegicus. Put plainly: Ulcerogenic effect in rat colon assessed as ulcer index at 2258.01 mg/kg by Rainsford's cold stress method. The conditions noted are these: in vivo. Type of series: toxicity, organism-based. Details: dose 2258.01 mg/kg.
The nature of series [12]: Aqueous solubility of the compound. Type of series: physicochemical. The conditions noted are these: water (aqueous). In outline:
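Solubility in distilled water at room temperature (25 ± 1 °C).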

Series [13] in a line: Partition coefficient, log p in n-octanol/phosphate buffer at pH 7.4. In kind it is physicochemical. In outline:
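Partitioning between n-octanol and phosphate buffer pH 7.4 at 25 ± 1 °C.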

Series [14] is described as follows: Stability assessed as half life in hydrochloric acid buffer at pH 1.2. Type of series: physicochemical. In outline:
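10 mg prodrug in 900 ml HCl buffer pH 1.2 (0.05 M, ionic strength 0.5 set with KCl) at 37 ± 1 °C for 10 h. Remaining prodrug followed by UV at 251 and 285 nm; first-order kinetics, triplicate.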

A short description of series [15]: Stability assessed as half life in phosphate buffer at pH 7.4. In kind it is physicochemical. In outline: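 Same set-up in phosphate buffer pH 7.4 (0.05 M, ionic strength 0.5 with KCl), 37 ± 1 °C, 10 h. Remaining prodrug read by UV at 255 and 290 nm; first-order kinetics, triplicate.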
Series [16] is described as follows: Half life in rat fecal matter assessed as release of 4-aminosalicylic acid. In kind it is ADME, tissue-based, Feces. The conditions noted are these: in vitro. In outline: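 Prodrug in phosphate buffer pH 7.4 (250 µg/ml, diluted to 50 µg/ml in 5 ml) added to 1 g fresh rat feces; incubated 37 °C anaerobically in a CO2 incubator for up to 20 h. Remaining prodrug read by UV at 255 nm (4AP) or 290 nm (4AT) against calibration curves; first-order fits, triplicate, mean K.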

The test system of series [17] is Rattus norvegicus. The series can be described thus: Half life in TNBS-induced po dosed Wistar rat colitis model assessed as assessed as release of 4-aminosalicylic acid. In kind it is ADME, organism-based. The conditions noted are these: in vivo.
Series [18] concerns Rattus norvegicus. The series can be described thus: Ulcerogenic effect in rat colon assessed as ulcer index at 3000 mg/kg by Rainsford's cold stress method. In kind it is toxicity, organism-based. More on the design: dose 3000 mg/kg. The conditions noted are these: in vivo.
For series [19], the system named is Rattus norvegicus. The series can be described thus: Ulcerogenic effect in rat colon assessed as ulcer index at 1154.30 mg/kg by Rainsford's cold stress method. Type of series: toxicity, organism-based. Details: dose 1154.3 mg/kg. The conditions noted are these: in vivo, 1154.3 mg/kg.
For series [20], the system named is Rattus norvegicus. The series can be described thus: Ulcerogenic effect in rat colon assessed as ulcer index at 2263.75 mg/kg by Rainsford's cold stress method. Type of series: toxicity, organism-based. Details: dose 2263.75 mg/kg. The conditions noted are these: in vivo.

For the compound `N[C@H](Cc1ccccc1)C(=O)O` [D-PHENYLALANINE], the outcome in series [1], in series [2], in [3], in series [4] and in series [6] was Active. In addition, the Activity in series [5] worked out at 61.43 mU.

With `Nc1ccc(S(=O)(=O)Nc2ccccn2)cc1` [SULFAPYRIDINE], the t1/2 in [7] stood at 2 h.

As a reminder, the solubility is how much of the substance goes into solution per volume. Read a high solubility as a readily soluble substance. For orientation: logD means the decadic logarithm of the distribution of all forms, ionised or not, between an organic phase and buffer at a given pH. Low values mean a more hydrophilic compound, high ones a more lipophilic compound. Usually half-life stands for the time needed for the level to fall by half in the phase considered. On to `Nc1ccc(C(=O)N[C@@H](Cc2c[nH]c3ccccc23)C(=O)[O-])c(O)c1.[Na+]`, for which the result in series [1], in series [2] and in [3] was Active. In addition, the Ratio in series [8] stood at 0.0071. Moreover, the Activity in series [5] is 49.24 mU; in series [9], “Non-toxic”; in series [10] it was “Non-toxic”. Further, the UI in series [11] amounted to 8.4. Also, the concentration in solution in series [12] (solubility) was 260 mg/mL. Further, the log distribution coefficient (logD) in series [13] was -0.19. In addition, the half-life in [14] and in series [15] was greater than 10 h throughout. Also, the t1/2 worked out at 5.72 h in series [16] and 6 h in [17].

For `O=C(O)c1cc(/N=N/c2ccc(S(=O)(=O)Nc3ccccn3)cc2)ccc1O` [SULFASALAZINE], the t1/2 in series [7] came to 2 h. The result in [2] and in series [3] was Active. Further, the Activity in series [5] stood at 46.63 mU. In addition, the UI in [18] is 5.83.

Take `Nc1ccc(C(=O)O)c(O)c1` [AMINOSALICYLIC ACID]: the result in [1], in [2] and in series [3] was Active. Besides, the Activity in series [5] was 70.51 mU. In [19], the UI amounted to 69.61. The compound also registered a logD in series [13] of 1.01.

As for `Nc1ccc(O)c(C(=O)O)c1` [MESALAMINE], the outcome in [2] and in [3] was Active. Further, in series [5], the Activity is listed as 60.85 mU. Moreover, in series [19], the UI was found to be 60.03.

`N[C@@H](Cc1c[nH]c2ccccc12)C(=O)O` [TRYPTOPHAN]: the outcome in series [1], in series [2], in series [3], in series [4] and in series [6] was Active. Moreover, the Activity in series [5] is reported as 72.25 mU.

For the compound `Nc1ccc(C(=O)N[C@H](Cc2ccccc2)C(=O)[O-])c(O)c1.[Na+]`, the outcome in series [1], in series [2] and in [3] was Active. Further, in series [8], the Ratio is reported as 0.0073. For the same compound, the values for the Activity in series [5], in [9] and in series [10] were 46.57 mU, “Non-toxic” and “Non-toxic”, respectively. The UI in series [20] is listed as 6. The same compound had a solubility in series [12] of 330 mg/mL. The logD in [13] was -0.21. Besides, the half-life in series [14] and in series [15] was greater than 10 h in each case. Besides, the t1/2 in series [16] is 6.87 h; in series [17] it was 6 h.
